From ChEMBL document CHEMBL1135477, “Antifungal agents. 10. New derivatives of 1-[(aryl)[4-aryl-1H-pyrrol-3-yl]methyl]-1H-imidazole, synthesis, anti-candida activity, and quantitative structure-analysis relationship studies” (J Med Chem, 2002)
≈ marks a conversion by molar mass, not a printed value.

Assays:
Type in all cases: functional
Candida albicans [1] = assay: IIn vitro antifungal activity against 40 strains of Candida albicans at pH 7.2; minimum inhibitory concentration (range is from 2 to 128)
Outline: (§1)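 Broth serial-dilution MIC against 40 clinical C. albicans isolates from hospitalized patients, grown in Sabouraud broth at pH 7.2 or 5.8. Cells were pre-grown 18 h at 37 °C, inoculated at 10³/mL, and read at 24 h, 37 °C. Doubling dilutions ran 0.25–256 μg/mL from a DMSO/water solution. MIC was the lowest concentration with no visible growth against a DMSO/water blank.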

Candida [2] = assay: Tested in vitro for antifungal activity against Candida species. at pH 5.8 (percent of resistant species at 256 ug/mL)
Outline: (§2)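 Broth serial-dilution test in Sabouraud broth at pH 7.2 or 5.8, against 3 fresh clinical non-albicans isolates (two C. glabrata, one C. krusei). Inocula were 10³/mL, pre-grown 18 h at 37 °C. Compound was twofold-diluted over 0.25–256 µg/mL and read at 24 h, 37 °C for visible growth.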

Candida [3] = assay: Tested in vitro for antifungal activity at pH 7.2 (percent of resistant species at 256 ug/mL)
Outline: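 Sabouraud broth serial-dilution test (0.25–256 µg/mL, 10³/mL inocula, 24 h at 37 °C), run at the stated pH on clinical isolates: 40 C. albicans and 3 Candida spp. (two C. glabrata, one C. krusei).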

Candida albicans [4] = assay: In vitro antifungal activity against 40 strains of Candida albicans at pH 5.8; outline: as §1
[5] = biological target: Lanosterol 14-alpha demethylase (Candida albicans (strain SC5314 / ATCC MYA-2876) (Yeast), UniProt P10613); assay: Anticandida activity- (MIC90 compound) / (MIC90 bifonazole)
Lanosterol 14-alpha demethylase, sequence (P10613 whole entry): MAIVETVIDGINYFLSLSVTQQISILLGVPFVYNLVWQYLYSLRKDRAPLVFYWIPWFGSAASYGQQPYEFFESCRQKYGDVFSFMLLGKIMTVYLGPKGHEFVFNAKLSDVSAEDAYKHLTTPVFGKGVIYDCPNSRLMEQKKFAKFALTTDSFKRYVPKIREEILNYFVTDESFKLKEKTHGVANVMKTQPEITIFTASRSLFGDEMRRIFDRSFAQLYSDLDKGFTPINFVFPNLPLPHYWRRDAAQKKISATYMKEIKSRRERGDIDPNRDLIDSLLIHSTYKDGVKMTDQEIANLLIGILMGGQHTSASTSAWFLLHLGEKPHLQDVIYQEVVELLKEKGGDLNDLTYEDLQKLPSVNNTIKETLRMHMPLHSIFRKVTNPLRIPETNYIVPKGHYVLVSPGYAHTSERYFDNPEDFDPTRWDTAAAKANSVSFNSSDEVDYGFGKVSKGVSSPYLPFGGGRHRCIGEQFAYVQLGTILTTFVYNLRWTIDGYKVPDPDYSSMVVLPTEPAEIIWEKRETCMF

Candida albicans [6] = assay: In vitro antifungal activity against 40 strains of Candida albicans at pH 5.8; (percent of resistant species at 256 ug/mL)
Outline: (§3)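 Broth serial-dilution test in Sabouraud broth at pH 7.2 or 5.8, against 40 fresh clinical C. albicans isolates from hospitalized patients. Inocula were 10³/mL, pre-grown 18 h at 37 °C in Sabouraud dextrose broth. Compound from a DMSO/water stock was twofold-diluted over 0.25–256 µg/mL. Visible growth was read at 24 h, 37 °C.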

Candida albicans [7] = assay: In vitro antifungal activity against 40 strains of Candida albicans at pH 7.2; (percent of resistant species at 256 ug/mL); outline: as §3
Candida [8] = assay: Tested In vitro for antifungal activity against Candida species. at pH 7.2; (range is from 8 to 256)
Outline: (§4)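 Liquid serial-dilution MIC against 3 freshly isolated clinical Candida strains (two C. glabrata, one C. krusei) in Sabouraud broth at pH 7.2 or 5.8. Inoculum was 10³/mL after 18 h pre-culture at 37 °C, read at 24 h, 37 °C. Range was 0.25–256 μg/mL. Endpoint was no visible growth versus a DMSO/water blank.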

Candida [9] = assay: Tested in vitro for antifungal activity against Candida species. at pH 5.8 (value ranges from 16 to 128); outline: as §4
Candida [10] = assay: Tested In vitro for antifungal activity against Candida species. at pH 7.2; outline: as §4
Candida [11] = assay: Tested in vitro for antifungal activity against Candida species. at pH 5.8; outline: as §4
Candida albicans [12] = assay: In vitro antifungal activity against 40 strains of Candida albicans at pH 7.2; outline: as §1
Candida albicans [13] = assay: In vitro antifungal activity against 40 strains of Candida albicans at pH 5.8; (range is from 4 to 64); outline: as §1
Candida albicans [14] = assay: In vitro antifungal activity against 40 strains of Candida albicans at pH 5.8; value ranges from 128 to >256; outline: as §1
Candida [15] = assay: Tested In vitro for antifungal activity against Candida species. at pH 7.2; (percent of resistant species at 256 ug/mL); outline: as §2
Candida albicans [16] = assay: In vitro antifungal activity against 40 strains of Candida albicans at pH 7.2; minimum inhibitory concentration ( range is from 32 to 128); outline: as §1
Candida [17] = assay: Tested In vitro for antifungal activity against Candida species. at pH 7.2; value ranges from 256 to >256; outline: as §4
Candida [18] = assay: Tested in vitro for antifungal activity against Candida species. at pH 5.8; value ranges from 256 to >256
Outline: (§5)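 Fresh clinical isolates (two C. glabrata, one C. krusei) were pre-grown 18 h at 37 °C in Sabouraud dextrose broth. Broth double-dilution was run in Sabouraud broth at pH 5.8 or 7.2 over 0.25–256 µg/mL from a DMSO/water stock, with 10³/mL inoculum.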

Candida albicans [19] = assay: In vitro antifungal activity against 40 strains of Candida albicans at pH 5.8; (range is from 2 to 128); outline: as §1
Candida albicans [20] = assay: In vitro antifungal activity against 40 strains of Candida albicans at pH 7.2; minimum inhibitory concentration (range is from 2 to 256); outline: as §1
Candida [21] = assay: Tested In vitro for antifungal activity against Candida species. at pH 7.2; (range is from 8 to 128); outline: as §4
Candida [22] = assay: Tested in vitro for antifungal activity against Candida species. at pH 5.8 (range is from 16 to 256); outline: as §4
Candida [23] = assay: Tested in vitro for antifungal activity against Candida species. at pH 5.8; (percent of resistant species at 256 ug/mL); outline: as §2
Candida [24] = assay: Tested in vitro for antifungal activity against Candida species. at pH 7.2; (percent of resistant species at 256 ug/mL); outline: as §2
Candida albicans [25] = assay: In vitro antifungal activity against 40 strains of Candida albicans at pH 7.2; minimum inhibitory concentration; value ranges from 128 to >256; outline: as §1
Candida [26] = assay: Tested in vitro for antifungal activity against Candida species. at pH 7.2; outline: as §5

| SMILES | MIC (Candida albicans [4]) | MIC50 (Candida albicans [4]) | MIC90 (Candida albicans [4]) | Ratio [5] | Resistance (Candida albicans [6]) | Resistance (Candida albicans [7]) | MIC (Candida [10]) | MIC50 (Candida [10]) | MIC90 (Candida [10]) | MIC (Candida [11]) | MIC50 (Candida [11]) | MIC90 (Candida [11]) | MIC (Candida albicans [12]) | MIC50 (Candida albicans [12]) | MIC90 (Candida albicans [12]) | Range (Candida albicans [14]) | Resistance (Candida [15]) | Resistance (Candida [2]) | other results |
| --- | --- | --- | --- | --- | --- | --- | --- | --- | --- | --- | --- | --- | --- | --- | --- | --- | --- | --- | --- |
| Clc1ccc([C@H](c2c[nH]cc2-c2ccc(-c3ccccc3)cc2)n2ccnc2)c(Cl)c1 | 10.1 µg/mL (≈ 22.6 µM) | 8 µg/mL (≈ 18 µM) | 8 µg/mL (≈ 18 µM) | 5.6 | 0% | 0% | 90.6 µg/mL (≈ 204 µM) | 8 µg/mL (≈ 18 µM) | 256 µg/mL (≈ 576 µM) | 53.3 µg/mL (≈ 120 µM) | 16 µg/mL (≈ 36 µM) | 128 µg/mL (≈ 288 µM) | 14.9 µg/mL (≈ 33.5 µM) | 8 µg/mL (≈ 18 µM) | 8 µg/mL (≈ 18 µM) |  |  |  | Range (Candida albicans [1]): 128 µg/mL; % R (Candida [2]): 0%; Resistance (Candida [3]): 0%; Range (Candida [8]): 256 µg/mL; Range (Candida [9]): 128 µg/mL; Range (Candida albicans [13]): 64 µg/mL |
| Nc1ccc(-c2c[nH]cc2[C@@H](c2ccc(Cl)cc2Cl)n2ccnc2)cc1 | 219 µg/mL (≈ 572 µM) | > 256 µg/mL | > 256 µg/mL | 52 | 80% | 54% | 256 µg/mL (≈ 668 µM) | > 256 µg/mL | > 256 µg/mL | 256 µg/mL (≈ 668 µM) | > 256 µg/mL | > 256 µg/mL | 85 µg/mL (≈ 222 µM) | > 256 µg/mL | > 256 µg/mL | >128 µg/mL | 67% | 67% | Range (Candida albicans [16]): 128 µg/mL; Range (Candida [17]): >256 µg/mL; Range (Candida [18]): >256 µg/mL |
| O=[N+]([O-])c1ccc(-c2c[nH]cc2[C@@H](c2ccc(Cl)cc2Cl)n2ccnc2)cc1 | 15 µg/mL (≈ 36.4 µM) | 8 µg/mL (≈ 19.4 µM) | 8 µg/mL (≈ 19.4 µM) | 1.5 | 0% | 0% | 56 µg/mL (≈ 136 µM) | 32 µg/mL (≈ 77.4 µM) | 128 µg/mL (≈ 310 µM) | 133 µg/mL (≈ 323 µM) | 128 µg/mL (≈ 310 µM) | 256 µg/mL (≈ 619 µM) | 14.7 µg/mL (≈ 35.6 µM) | 8 µg/mL (≈ 19.4 µM) | 8 µg/mL (≈ 19.4 µM) |  | 0% | 0% | Range (Candida albicans [19]): 128 µg/mL; Range (Candida albicans [20]): 256 µg/mL; Range (Candida [21]): 128 µg/mL; Range (Candida [22]): 256 µg/mL |
| Clc1ccc(-c2c[nH]cc2[C@@H](c2ccc(Cl)cc2Cl)n2cnnc2)cc1 | 128 µg/mL (≈ 317 µM) | > 256 µg/mL | > 256 µg/mL | 49 | 94% | 77% |  |  |  |  | > 256 µg/mL | > 256 µg/mL | 165 µg/mL (≈ 408 µM) | > 256 µg/mL | > 256 µg/mL | >256 µg/mL |  |  | Resistance (Candida [23]): 100%; Resistance (Candida [24]): 100%; Range (Candida albicans [25]): >256 µg/mL; Range (Candida [11]): >256 µg/mL; MIC50 (Candida [26]): > 256 µg/mL; MIC90 (Candida [26]): > 256 µg/mL; Range (Candida [26]): >256 µg/mL |
